MEKK2mut PB1 HTS – signal of MEK5 binding to mutant human MEKK2 PB1 domain. hit rate 0.35% among 290,000. percent response, % at 10 µM. bead flow cytometry, Alexa488-MEK5 binding to MEKK2 mutant; in the data active = percent response above about 24%, passing the limit was not always enough
ABCB1 block – inhibitors of human ABCB1 transporter, ABCG2 counter-screen. CCRF-Adr cells, JC-1 efflux, flow cytometry. inhibition, % at 6.6 µM. hit rate 0.067% among 190,000; in the data active = inhibition above about 40%;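 note: 0% = vehicle and 100% = reference inhibitor; higher value means more JC-1 retained so stronger ABCB1 efflux block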
MEKK3 PB1 HTS – modulators (inhibitors or enhancers) of MEK5 binding to human MEKK3 PB1 domain. bead-based flow cytometry, Alexa488-MEK5 binding to MEKK3; actives lie on both sides; 0 = blocked by unlabeled MEK5, 100 = vehicle. hit rate 1.4% among 290,000. Q99759. binding response (% of control), % at 10 µM;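 active = binding response more than 3 SD above or below the average of its plate-row segment, actives on both sides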;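 note: Alexa488 bead fluorescence after subtracting the streptavidin-only scavenger bead signal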
Target sequence (Q99759 whole entry, looked up, the tested form may be a part): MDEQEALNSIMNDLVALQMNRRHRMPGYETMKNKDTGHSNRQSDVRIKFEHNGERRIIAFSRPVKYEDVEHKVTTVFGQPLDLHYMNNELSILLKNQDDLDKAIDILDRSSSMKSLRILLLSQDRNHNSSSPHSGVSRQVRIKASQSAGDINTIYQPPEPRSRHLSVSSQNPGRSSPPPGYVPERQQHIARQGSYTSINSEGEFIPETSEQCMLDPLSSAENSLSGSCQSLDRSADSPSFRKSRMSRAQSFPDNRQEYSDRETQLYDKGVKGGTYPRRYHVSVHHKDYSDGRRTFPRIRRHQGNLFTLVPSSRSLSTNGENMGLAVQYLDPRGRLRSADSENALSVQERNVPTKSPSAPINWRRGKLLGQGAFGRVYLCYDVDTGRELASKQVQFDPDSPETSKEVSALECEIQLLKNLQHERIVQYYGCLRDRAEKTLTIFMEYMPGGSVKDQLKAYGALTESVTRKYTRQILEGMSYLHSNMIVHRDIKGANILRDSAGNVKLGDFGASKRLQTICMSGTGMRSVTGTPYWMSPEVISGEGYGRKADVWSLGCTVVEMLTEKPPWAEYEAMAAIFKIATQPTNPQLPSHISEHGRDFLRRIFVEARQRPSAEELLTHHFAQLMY
MEKK2 WT-MEK5 – raises or lowers MEK5 binding to wildtype human MEKK2 PB1 domain | bead flow cytometry, Alexa488-MEK5 binding to MEKK2 WT; actives lie on both sides | binding response (% of control), % at 10 µM | hit rate 1.1% among 290,000; in the data active = binding response below about 67% or above about 130%
ABCG2 block – blocks JC-1 efflux by human ABCG2 transporter | IgMXP3 cells, flow cytometry | inhibition, % at 6.6 µM | hit rate 0.1% among 190,000;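 active = inhibition above 80%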;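 note: 0% = DMSO and 100% = nicardipine control wells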
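Test system: IgMXP3 (ABCG2) plus far-red-tagged CCRF-Adr (ABCB1) cells. Reagent: JC-1 dye as substrate. Timing: 10 min exposure at 25 °C with rotation, no wash. Measured by: flow cytometric JC-1 green MFI at 530 nm. Read-out: percent efflux inhibition, scaled nicardipine 100% to DMSO 0%. Control set: nicardipine and DMSO wells.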
Efflux pump inh – blocks antifungal efflux pumps in multiplex yeast assay; hit rate 0.44% among 330,000; S. cerevisiae Candida pump triplex, Nile Red efflux; inhibition, % at 10 µM;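 active = plate passing quality check with inhibition over a set limit, or well fluorescence over plate mean plus 4 SD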;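 note: Nile Red retained in pooled yeast measured as flow cytometry median fluorescence; 0% = buffer negative control and 100% = Enniatin B positive control; higher means more Nile Red kept so more efflux inhibition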
MEKK2wt confirm – raises or lowers MEK5 binding to wildtype human MEKK2, retest | shares compounds with MEKK3 PB1 HTS | bead flow cytometry, Alexa488-MEK5 binding to MEKK2 WT; actives lie on both sides | binding response (% of control), % at 10 µM | hit rate 2.4% among 5,900; in the data active = binding response below about 16% or above about 210%; inactive = in between
MEKK2mut-MEK5 – signal of MEK5 binding to mutant human MEKK2, retest | shares compounds with MEKK3 PB1 HTS | bead flow cytometry, Alexa488-MEK5 binding to MEKK2 mutant | percent response, % at 10 µM | hit rate 2% among 5,900 | AID 1893; in the data active = percent response mostly above about 71%, no sharp cut-off; inactive = mostly below about 38%;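 note: higher means compound restores mutant binding toward wildtype level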
MEKK3 confirm – confirmation of inhibitors of MEK5 binding to human MEKK3; shares compounds with MEKK3 PB1 HTS; hit rate 1.8% among 5,900; binding response (% of control), % at 10 µM; bead flow cytometry, Alexa488-MEK5 binding to MEKK3; hits give low values;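 active = binding response below 72% of control, or above a set upper limit, though filed actives all read lower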;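 note: 100% = DMSO only wells and 0% = binding blocked by excess unlabeled MEK5; lower values mean stronger disruption of MEK5 binding to MEKK3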
The depositor's hits bear a star; [ ] = remark or other dose. Compounds with a hit are over-represented: about 2.5% of the library has one in this group of screens.

For CC(C)c1ccc(NC(=O)CSc2nc(=O)n(CCN3CCOCC3)c3c2CCC3)cc1 the results were Efflux pump inh 0.3.
For CC1CN(c2ccc([N+](=O)[O-])c(NCCOc3ccc(Cl)cc3)c2)CC(C)N1 (stereo not drawn) the results were MEKK2mut PB1 HTS 48.0*, MEKK3 PB1 HTS 109.0, MEKK2 WT-MEK5 222.0*, Efflux pump inh -0.1, MEKK2wt confirm 163.0, MEKK2mut-MEK5 31.0 and MEKK3 confirm 103.0.
Screening Cc1ccc(NC(=O)c2ccc(NCCCN3CCC(C)CC3)c([N+](=O)[O-])c2)cc1F returned MEKK2mut PB1 HTS 23.0, ABCB1 block 1.1, MEKK3 PB1 HTS 105.0, MEKK2 WT-MEK5 158.0*, ABCG2 block 6.7, Efflux pump inh -0.1, MEKK2wt confirm 153.0, MEKK2mut-MEK5 34.0 and MEKK3 confirm 107.0.
`CCSc1nnc(-c2ccccc2N=Cc2c(C)[nH]n(-c3ccccc3)c2=O)c(=O)[nH]1` gave MEKK2mut PB1 HTS 2.0, ABCB1 block -0.1, MEKK3 PB1 HTS 106.0, MEKK2 WT-MEK5 104.0, ABCG2 block -0.6 and Efflux pump inh 0.2.
`COc1cccc(N2CCN(C(=O)NC3CCCCC3)CC2)c1` gave MEKK2mut PB1 HTS 4.0, ABCB1 block 0.1, MEKK3 PB1 HTS 104.0, MEKK2 WT-MEK5 106.0, ABCG2 block 3.1 and Efflux pump inh 0.6.
Cc1ccc2cc(CN(Cc3nnnn3C3CCCCC3)CC3CCCO3)c(=O)[nH]c2c1 (stereo not drawn) was read as MEKK2mut PB1 HTS -20.0, ABCB1 block 2.8, MEKK3 PB1 HTS 1.0*[inhibitor], MEKK2 WT-MEK5 -3.0*[inhibitor], ABCG2 block 8.6, Efflux pump inh 0.0, MEKK2wt confirm 94.0, MEKK2mut-MEK5 -1.0 and MEKK3 confirm 99.0.
For CCn1nc(C)c(Br)c1Nc1ccc(Br)cc1 the results were ABCB1 block 4.0, ABCG2 block 0.0 and Efflux pump inh 0.3.
`CCCCCCN(C(=O)CCCCCN1C(=O)NC(c2ccc(C3CCCCC3)cc2)C(C(=O)OCc2ccccc2)=C1C)C(C(=O)NCCCC)c1ccc(OCC(=O)OC)c(C(=O)OC)c1` (stereo not drawn) gave MEKK2mut PB1 HTS 2.0, MEKK3 PB1 HTS 88.0 and MEKK2 WT-MEK5 82.0.
Screening FC(F)(F)c1cnc(Sc2ncn[nH]2)c(Cl)c1 returned MEKK2mut PB1 HTS -3.0, ABCB1 block 2.5, MEKK3 PB1 HTS 98.0, MEKK2 WT-MEK5 96.0, ABCG2 block 9.9 and Efflux pump inh 0.1.

Assay outcomes deposited in PubChem BioAssay by NMMLSC.
